Reference: ChEMBL document CHEMBL2440116, “Structure-activity relationships of 2-aminothiazoles effective against Mycobacterium tuberculosis” (Bioorg Med Chem, 2013)
≈ marks a conversion by molar mass, not a printed value.

How the values were obtained:
Assay type in all cases: functional
[1] = system: Mycobacterium tuberculosis; test: Antitubercular activity against Mycobacterium tuberculosis H37Rv in Middlebrook 7H9 broth with glucose after 7 to 14 days by broth microdilution method
Method in brief: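 Broth microdilution of H37Rv in 7H9 with 0.8 g/L NaCl, 5 g/L BSA fraction V, 4 g/L glucose and 0.05% Tyloxapol. Run in quadruplicate from DMSO stocks with DMSO controls; isoniazid positive control.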

[2] = system: Mycobacterium tuberculosis; test: Antitubercular activity against Mycobacterium tuberculosis H37Rv in Middlebrook 7H9 broth with butyrate after 7 to 14 days by broth microdilution method
[3] = system: Mycobacterium tuberculosis; test: Antitubercular activity against Mycobacterium tuberculosis H37Rv in GAST media with glycerol and alanine after 7 to 14 days by broth microdilution method

SMILES	MIC99 [1]	MIC99 [2]	MIC99 [3]
O=C(Nc1nc(-c2ccccn2)cs1)c1ccoc1	3.1 µM (≈ 0.841 µg/mL)	6.3 µM (≈ 1.71 µg/mL)	–
Cc1cccc(Nc2nc(-c3ccccn3)cs2)c1C	12.5 µM (≈ 3.52 µg/mL)	12.5 µM (≈ 3.52 µg/mL)	3.1 µM (≈ 0.872 µg/mL)
O=C(Nc1nc(-c2ccccn2)cs1)c1ccccc1[N+](=O)[O-]	1.6 µM (≈ 0.522 µg/mL)	–	0.78 µM (≈ 0.255 µg/mL)
O=C(Nc1nc(-c2ccccn2)cs1)c1ccc(Cl)cc1	1.6 µM (≈ 0.505 µg/mL)	0.78 µM (≈ 0.246 µg/mL)	0.39 µM (≈ 0.123 µg/mL)
O=C(Nc1nc(-c2ccccn2)cs1)C1CCCC1	12.5 µM (≈ 3.42 µg/mL)	3.1 µM (≈ 0.847 µg/mL)	–
O=C(Nc1nc(-c2ccccn2)cs1)c1cccnc1	6.3 µM (≈ 1.78 µg/mL)	3.1 µM (≈ 0.875 µg/mL)	> 12.5 µM
FC(F)(F)c1cccc(Nc2nc(-c3ccccn3)cs2)c1	25 µM (≈ 8.03 µg/mL)	25 µM (≈ 8.03 µg/mL)	> 12.5 µM
O=C(Nc1nc(-c2ccccn2)cs1)C1CCCCC1	6.3 µM (≈ 1.81 µg/mL)	3.1 µM (≈ 0.891 µg/mL)	1.6 µM (≈ 0.46 µg/mL)
FC(F)(F)c1ccc(Nc2nc(-c3ccccn3)cs2)cc1	25 µM (≈ 8.03 µg/mL)	12.5 µM (≈ 4.02 µg/mL)	≥ 12.5 µM
Cc1cccc(C)c1Nc1nc(-c2ccccn2)cs1	12.5 µM (≈ 3.52 µg/mL)	12.5 µM (≈ 3.52 µg/mL)	3.1 µM (≈ 0.872 µg/mL)
Clc1ccc(Nc2nc(-c3ccccn3)cs2)nc1	1.6 µM (≈ 0.462 µg/mL)	1.6 µM (≈ 0.462 µg/mL)	0.39 µM (≈ 0.113 µg/mL)
O=C(Nc1nc(-c2ccccn2)cs1)C1CCC1	12.5 µM (≈ 3.24 µg/mL)	6.3 µM (≈ 1.63 µg/mL)	6.3 µM (≈ 1.63 µg/mL)
Cc1ccccc1Nc1nc(-c2ccccn2)cs1	12.5 µM (≈ 3.34 µg/mL)	12.5 µM (≈ 3.34 µg/mL)	3.1 µM (≈ 0.829 µg/mL)
O=C(Nc1ccccc1)c1nc(-c2ccccn2)cs1	> 25 µM	–	> 25 µM
O=C(Nc1nc(-c2ccccc2)cs1)c1ccccc1	> 25 µM	–	≥ 25 µM
O=C(Nc1nc(-c2ccccn2)c[nH]1)c1ccccc1	25 µM (≈ 6.61 µg/mL)	–	3.13 µM (≈ 0.827 µg/mL)
Cc1cccc(Nc2nc(-c3ccccn3)cs2)c1	25 µM (≈ 6.68 µg/mL)	12.5 µM (≈ 3.34 µg/mL)	6.3 µM (≈ 1.68 µg/mL)
CCCCCC(=O)Nc1nc(-c2ccccn2)cs1	6.3 µM (≈ 1.73 µg/mL)	3.1 µM (≈ 0.854 µg/mL)	3.1 µM (≈ 0.854 µg/mL)

SMILES	MIC99 [1]	MIC99 [2]	MIC99 [3]
Fc1cccc(Nc2nc(-c3ccccn3)cs2)c1	25 µM (≈ 6.78 µg/mL)	25 µM (≈ 6.78 µg/mL)	> 12.5 µM
O=C(Nc1nc(-c2ccccn2)cs1)c1ccc(F)c(F)c1	1.6 µM (≈ 0.508 µg/mL)	3.1 µM (≈ 0.984 µg/mL)	0.39 µM (≈ 0.124 µg/mL)
Fc1ccc(Nc2nc(-c3ccccn3)cs2)cc1	25 µM (≈ 6.78 µg/mL)	25 µM (≈ 6.78 µg/mL)	12.5 µM (≈ 3.39 µg/mL)
CN(C(=O)c1ccccc1)c1nc(-c2ccccn2)cs1	> 25 µM	–	≥ 25 µM
CC1CC1C(=O)Nc1nc(-c2ccccn2)cs1 (stereo unspecified)	6.3 µM (≈ 1.63 µg/mL)	> 50 µM	–
O=C(Nc1nc(-c2ccccn2)co1)c1ccccc1	25 µM (≈ 6.63 µg/mL)	–	25 µM (≈ 6.63 µg/mL)
O=C(Nc1nc(-c2ccccn2)cs1)c1cscn1	> 50 µM	> 50 µM	> 50 µM
O=C(Nc1nc(-c2ccccn2)cs1)c1ccsc1	1.6 µM (≈ 0.46 µg/mL)	3.1 µM (≈ 0.891 µg/mL)	0.78 µM (≈ 0.224 µg/mL)
CCCCCCCCCC(=O)Nc1nc(-c2ccccn2)cs1	6.3 µM (≈ 2.09 µg/mL)	3.1 µM (≈ 1.03 µg/mL)	1.6 µM (≈ 0.53 µg/mL)
O=C(Nc1nc(-c2ccccn2)cs1)C1CC1	12 µM (≈ 2.94 µg/mL)	12.5 µM (≈ 3.07 µg/mL)	6.3 µM (≈ 1.55 µg/mL)
c1ccc(Nc2nc(-c3ccccn3)cs2)nc1	0.78 µM (≈ 0.198 µg/mL)	0.39 µM (≈ 0.0992 µg/mL)	0.39 µM (≈ 0.0992 µg/mL)
O=C(Nc1nc(-c2cnccn2)cs1)c1ccccc1	> 25 µM	–	> 25 µM
O=C(Nc1nnc(-c2ccccn2)s1)c1ccccc1F	> 6.25 µM	–	> 6.25 µM
O=C(Nc1nc(-c2cscn2)cs1)c1ccccc1	> 25 µM	–	≥ 25 µM
O=C(Nc1nnc(-c2ccccn2)o1)c1ccccc1F	12.5 µM (≈ 3.55 µg/mL)	–	6.25 µM (≈ 1.78 µg/mL)
O=C(Nc1nc(-c2ccccn2)cs1)c1cccc([N+](=O)[O-])c1	1.6 µM (≈ 0.522 µg/mL)	–	0.78 µM (≈ 0.255 µg/mL)
O=C(Nc1cc(-c2ccccn2)cs1)c1ccccc1	> 25 µM	–	12.5 µM (≈ 3.5 µg/mL)
O=C(Nc1nc(-c2ccccn2)cs1)c1cccs1	1.6 µM (≈ 0.46 µg/mL)	–	–
